Results published in paper PMC12297293 (Nature Communications, 2025).
Positions count from the first letter of the chain named. pKd: −log10 of the molar value. Counter-ions that a name gives are not always drawn. Like-named read-outs stand apart in the source and are kept apart here. Each block holds one compound with its values, some of them ahead of it.

Key:
human GMPK = target: T1, human GMPK (Homo sapiens, UniProt Q16774); assay: NMR chemical shift perturbation titration; type: binding
T1 sequence (Q16774 1-197): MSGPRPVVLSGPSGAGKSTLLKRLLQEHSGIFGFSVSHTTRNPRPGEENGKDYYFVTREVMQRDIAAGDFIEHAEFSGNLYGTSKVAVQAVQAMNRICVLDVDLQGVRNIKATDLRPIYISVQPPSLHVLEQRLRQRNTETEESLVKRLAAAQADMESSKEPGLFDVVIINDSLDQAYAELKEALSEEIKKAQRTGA
Summary of the method: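 15N-GMPK was expressed in M9 medium with 0.5 mM IPTG at 16 °C for 20 h, then diluted to 50–100 μM in 20 mM HEPES, 150 mM NaCl, pH 7.5, 10% D2O. 1H-15N HSQC at 298 K, 700 MHz with cryoprobe. Assignments transferred from BMRB 27151; overlapped peaks excluded. Chemical shift perturbations globally fitted to a one-site model with Kd shared across residues.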

human GMPK wild type [1] = target: T2, human GMPK wild type (Homo sapiens, UniProt Q16774); assay: NADH-dependent enzyme activity assay, wild-type GMPK; type: biochemical
T2 sequence (Q16774 1-197): T1 sequence (Q16774 1-197)

human GMPK wild type [2] = target: T2, human GMPK wild type; assay: ITC binding of nucleotides to wild-type GMPK
Summary of the method: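 ITC at 25 °C with recombinant human GMPK: SUMO-tagged, expressed in E. coli Rosetta (DE3), Ni-purified, tag cut with ULP1, then SEC. Both partners were in 20 mM HEPES pH 7.5 with 150 mM KCl. Cell held 50 μM GMPK; syringe held 1 mM GMP. One 1 μL injection was followed by 19 × 2 μL injections. Triplicate experiments.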

GMPK R148A mutant = target: T3, GMPK R148A mutant (Homo sapiens, UniProt Q16774, R148A); assay: ITC binding, GMPK R148A; settings: R148A vs wild type
T3 sequence (Q16774 1-197 R148A): T1 sequence (Q16774 1-197) with R148A
Summary of the method: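 Mutant made by homologous recombination and Sanger-verified, then expressed in E. coli Rosetta (DE3). Purified by Ni column, ULP1 cleavage of the SUMO tag and SEC (20 mM HEPES, 150 mM NaCl, pH 7.5). ITC at 25 °C with 50 μM protein in the cell and 1.25 or 2.5 mM GMP in the syringe. Injections: 1 μL, then 19 × 2 μL.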

GMPK-ADP mixture = target: T4, GMPK-ADP mixture (Homo sapiens, UniProt Q16774); assay: ITC of GMP into GMPK-ADP mixture; settings: GMP binding after incubation of ADP
T4 sequence (Q16774 1-197): T1 sequence (Q16774 1-197)
Summary of the method: (§1)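 GMP titrated into a preformed nucleotide–enzyme mixture by ITC at 25 °C. Cell held 50 μM recombinant human GMPK premixed with 0.5 mM ADP or ATPγS. Syringe held 2 or 2.5 mM GMP. One 1 μL injection, then 19 × 2 μL. Fitted Kd reported.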

GMPK-ATPγS mixture = target: T5, GMPK-ATPγS mixture (Homo sapiens, UniProt Q16774); assay: ITC of GMP into GMPK-ATPγS mixture; settings: GMP binding after prior incubation of ATPγS
T5 sequence (Q16774 1-197): T1 sequence (Q16774 1-197)
Summary of the method: as §1

pKd (human GMPK): 4.52
SMILES: Nc1ncnc2c1ncn2[C@@H]1O[C@H](CO[P@](=O)(O)O[P@](=O)(O)O[P@@](=O)(O)S)[C@@H](O)[C@H]1O [ATPγS, reference compound]

pKd (human GMPK; read-out: Kd from NMR titration, binding to the p-loop region of GMPK): 2.25 | mode of inhibition (human GMPK wild type [1]; Michaelis-Menten curves for ATP under 1, 5 and 10 mM SO4 2-): competitive inhibitor of ATP
SMILES: O=S(=O)(O)O [sulfate ions, sulfate ion]

pKd (human GMPK wild type [2]; GMP binding to GMPK without prior incubation): 4.49 | pKd (human GMPK wild type [2]; read-out: Mean Kd, GMP into GMPK, 150 mM KCl, triplicate experiments): 5.15 | pKd (GMPK-ADP mixture): 4.22 | pKd (GMPK-ATPγS mixture): 3.77
SMILES: Nc1nc2c(ncn2[C@@H]2O[C@H](COP(=O)(O)O)[C@@H](O)[C@H]2O)c(=O)[nH]1 [GMP]
weakening of GMP binding by R148A mutagenesis (GMPK R148A mutant): 1.7 fold

decrease of kcat at 150 mM relative to 10 mM (human GMPK wild type [1]; 150 mM vs 10 mM potassium ions): 1.5 fold | K+ concentration at which the initial reaction rate reached its maximum (human GMPK wild type [1]; saturating substrate conditions): about 7.5 mM
SMILES: [Cl-].[K+] [KCl, potassium chloride]
